Results from ChEMBL document CHEMBL4699443, “Position of lipidation influences anticancer activity of Smac analogs” (Bioorg Med Chem Lett, 2019).
Non-standard residues stand in square brackets, D forms with d. Residues, ends and D or L forms follow the SMILES beside them. *: point of attachment. Pro(cis-4-OPh) = O=C(O)[C@@H]1C[C@H](Oc2ccccc2)CN1; Bip = N[C@@H](Cc1ccc(-c2ccccc2)cc1)C(=O)O; X2 = CCCCCCCCCCCCCCCCCCS(=O)(=O)CCN*; Tle = CC(C)(C)[C@H](N)C(=O)O; X1 = CCCCCCCCCCCCCCCCCCSCCN*; NMeA = CN[C@@H](C)C(=O)O

Key:
KOPN-8 [1] = test: Induction of apoptosis in human KOPN8 cells assessed as early apoptotic cells at 10 uM after 24 hrs by AnnexinV/PI-staining based flow cytometry; type: functional
Outline: (§1)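 KOPN-8 cells treated with 1 or 10 μM compound, alone or as an equimolar two-compound mixture. Cultured for a time course, then stained with annexin V and propidium iodide. Read by flow cytometry; populations gated by annexin V/PI staining, including annexin V+/PI+ double positives.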

MDA-MB-361 [2] = test: Antitumor activity against sc dosed human MDA-MB-361 cells xenografted in BALB mouse administered up to 12 days by caliper analysis; type: functional, organism-based; details: dose mg/kg 10-20, time 12.0 day
Outline: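 Tumor-bearing mice, subcutaneous engraftment model; compound given SC at 10 or 20 mg/kg in 2% Cremophor EL, 2×5 injections (10 doses total). Read-out is tumor growth delay in days, taken at a tumor volume of 500 mm3.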

KOPN-8 [3] = test: Induction of apoptosis in human KOPN8 cells assessed as late apoptotic cells at 10 uM after 168 hrs by AnnexinV/PI-staining based flow cytometry; type: functional; outline: as §1
KOPN-8 [4] = test: Induction of apoptosis in human KOPN8 cells assessed as necrotic cells at 10 uM after 72 hrs by AnnexinV/PI-staining based flow cytometry; type: functional; outline: as §1
HL-60 = test: Antiproliferative activity against human HL60 cells assessed as growth inhibition after 48 hrs by PrestoBlue dye based fluorescence assay; type: functional, cell-based; details: HL-60, 48 h
KOPN-8 [5] = test: Induction of apoptosis in human KOPN8 cells assessed as early apoptotic cells at 10 uM after 72 hrs by AnnexinV/PI-staining based flow cytometry; type: functional; outline: as §1
KOPN-8 [6] = test: Induction of apoptosis in human KOPN8 cells assessed as early apoptotic cells at 10 uM after 168 hrs by AnnexinV/PI-staining based flow cytometry; type: functional; outline: as §1
[7] = Drug level in C57BL/6 mouse plasma at 10 mg/kg, sc after 30 mins by LC-MS analysis; type: ADME, organism-based; details: in vivo, 0.5 h
Outline: (§2)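 Mice individually weighed, then given a single SC dose of 10 mg/kg. Blood taken by retro-orbital bleeding at set time points. Plasma levels measured by triple-quadrupole LC/MS; plasma half-life derived from these levels.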

KOPN-8 [8] = test: Induction of apoptosis in human KOPN8 cells assessed as necrotic cells at 10 uM after 168 hrs by AnnexinV/PI-staining based flow cytometry; type: functional; outline: as §1
[9] = Antiproliferative activity against human UM-SCC-12 cells assessed as growth inhibition after 48 hrs by PrestoBlue dye based fluorescence assay; type: functional, cell-based; details: UM-SCC-12, 48 h
KOPN-8 [10] = test: Induction of apoptosis in human KOPN8 cells assessed as necrotic cells at 10 uM after 48 hrs by AnnexinV/PI-staining based flow cytometry; type: functional; outline: as §1
KOPN-8 [11] = test: Induction of apoptosis in human KOPN8 cells assessed as late apoptotic cells at 10 uM after 24 hrs by AnnexinV/PI-staining based flow cytometry; type: functional; outline: as §1
KOPN-8 [12] = test: Induction of apoptosis in human KOPN8 cells assessed as increase in caspase 9 activity at 0.1 to 50 uM after 24 hrs by Caspase-glo reagent based microplate reader analysis relative to control; type: functional; details: dose microM 0.1-50
[13] = Cmax in C57BL/6 mouse at 10 mg/kg, sc by LC-MS analysis; type: ADME, organism-based; set-up: route subcutaneous, dose 10 mg/kg; details: in vivo; outline: as §2
KOPN-8 [14] = test: Induction of apoptosis in human KOPN8 cells assessed as viable cells at 10 uM after 48 hrs by AnnexinV/PI-staining based flow cytometry; type: functional; details: read-out: Activity; outline: as §1
KOPN-8 [15] = test: Induction of apoptosis in human KOPN8 cells assessed as necrotic cells at 10 uM after 24 hrs by AnnexinV/PI-staining based flow cytometry; type: functional; outline: as §1
[16] = Antiproliferative activity against human M233 cells assessed as growth inhibition after 48 hrs by PrestoBlue dye based fluorescence assay; type: functional, cell-based; details: M233, 48 h
KOPN-8 [17] = test: Antiproliferative activity against human KOPN-8 cells assessed as growth inhibition after 48 hrs by PrestoBlue dye based fluorescence assay; type: functional, cell-based; details: KOPN-8, 48 h
PC-3 = test: Antiproliferative activity against human PC-3 cells assessed as growth inhibition after 48 hrs by PrestoBlue dye based fluorescence assay; type: functional, cell-based; details: PC-3, 48 h
MDA-MB-361 [18] = test: Antiproliferative activity against human MDA-MB-361 cells assessed as growth inhibition after 48 hrs by PrestoBlue dye based fluorescence assay; type: functional, cell-based; details: MDA-MB-361, 48 h
[19] = Antiproliferative activity against human M263 cells assessed as growth inhibition after 48 hrs by PrestoBlue dye based fluorescence assay; type: functional, cell-based; details: M263, 48 h
KOPN-8 [20] = test: Induction of apoptosis in human KOPN8 cells assessed as viable cells at 10 uM after 24 hrs by AnnexinV/PI-staining based flow cytometry; type: functional; details: read-out: Activity; outline: as §1
[21] = Antiproliferative activity against human UM-SCC-178 cells assessed as growth inhibition after 48 hrs by PrestoBlue dye based fluorescence assay; type: functional, cell-based; details: UM-SCC-178, 48 h
[22] = Antiproliferative activity against human UM-SCC-5 cells assessed as growth inhibition after 48 hrs by PrestoBlue dye based fluorescence assay; type: functional, cell-based; details: UM-SCC-5, 48 h
KOPN-8 [23] = test: Induction of apoptosis in human KOPN8 cells assessed as early apoptotic cells at 10 uM after 48 hrs by AnnexinV/PI-staining based flow cytometry; type: functional; outline: as §1
KOPN-8 [24] = test: Induction of apoptosis in human KOPN8 cells assessed as viable cells at 10 uM after 168 hrs by AnnexinV/PI-staining based flow cytometry; type: functional; details: read-out: Activity; outline: as §1
KOPN-8 [25] = test: Induction of apoptosis in human KOPN8 cells assessed as late apoptotic cells at 10 uM after 48 hrs by AnnexinV/PI-staining based flow cytometry; type: functional; outline: as §1
THP-1 = test: Antiproliferative activity against human THP1 cells assessed as growth inhibition after 48 hrs by PrestoBlue dye based fluorescence assay; type: functional, cell-based; details: THP-1, 48 h
KOPN-8 [26] = test: Induction of apoptosis in human KOPN8 cells assessed as late apoptotic cells at 10 uM after 72 hrs by AnnexinV/PI-staining based flow cytometry; type: functional; outline: as §1
KOPN-8 [27] = test: Induction of apoptosis in human KOPN8 cells assessed as viable cells at 10 uM after 72 hrs by AnnexinV/PI-staining based flow cytometry; type: functional; details: read-out: Activity; outline: as §1
BT-474 = test: Antiproliferative activity against human BT-474 cells assessed as growth inhibition after 48 hrs by PrestoBlue dye based fluorescence assay; type: functional, cell-based; details: BT-474, 48 h
T84 = test: Antiproliferative activity against human T84 cells assessed as growth inhibition after 48 hrs by PrestoBlue dye based fluorescence assay; type: functional, cell-based; details: T84, 48 h
[28] = Tmax in C57BL/6 mouse at 10 mg/kg, sc by LC-MS analysis; type: ADME, organism-based; details: in vivo; outline: as §2
Hep 3B2 = test: Antiproliferative activity against human Hep3B cells assessed as growth inhibition after 48 hrs by PrestoBlue dye based fluorescence assay; type: functional, cell-based
HepG2 = test: Antiproliferative activity against human HepG2 cells assessed as growth inhibition after 48 hrs by PrestoBlue dye based fluorescence assay; type: functional, cell-based; details: HepG2, 48 h
LNCaP = test: Antiproliferative activity against human LNCAP cells assessed as growth inhibition after 48 hrs by PrestoBlue dye based fluorescence assay; type: functional, cell-based
PANC-1 = test: Antiproliferative activity against human PANC-1 cells assessed as growth inhibition after 48 hrs by PrestoBlue dye based fluorescence assay; type: functional, cell-based; details: PANC-1, 48 h
FaDu = test: Antiproliferative activity against human FADU cells assessed as growth inhibition after 48 hrs by PrestoBlue dye based fluorescence assay; type: functional, cell-based
SK-MEL-28 = test: Antiproliferative activity against human SK-MEL-28 cells assessed as growth inhibition after 48 hrs by PrestoBlue dye based fluorescence assay; type: functional, cell-based; details: SK-MEL-28, 48 h
HCT-116 = test: Antiproliferative activity against human HCT116 cells assessed as growth inhibition after 48 hrs by PrestoBlue dye based fluorescence assay; type: functional, cell-based; details: HCT-116, 48 h
MCF7 = test: Antiproliferative activity against human MCF7 cells assessed as growth inhibition after 48 hrs by PrestoBlue dye based fluorescence assay; type: functional, cell-based; details: MCF7, 48 h
[29] = Antiproliferative activity against human UM-SCC-6 cells assessed as growth inhibition after 48 hrs by PrestoBlue dye based fluorescence assay; type: functional, cell-based; details: UM-SCC-6, 48 h
SW480 = test: Antiproliferative activity against human SW480 cells assessed as growth inhibition after 48 hrs by PrestoBlue dye based fluorescence assay; type: functional, cell-based; details: SW480, 48 h
[30] = Antiproliferative activity against human CEMTL cells assessed as growth inhibition after 48 hrs by PrestoBlue dye based fluorescence assay; type: functional, cell-based; details: CEM-TL

Compound: CCCCCCCCCCCCCCCCCCSCCNC(=O)[C@H](Cc1ccc(-c2ccccc2)cc1)NC(=O)[C@@H]1C[C@H](Oc2ccccc2)CN1C(=O)[C@@H](NC(=O)[C@H](C)NC)C(C)(C)C (H-[NMeA][Tle][Pro(cis-4-OPh)][Bip]-X1)
- Activity (KOPN-8 [1]): 1.67%
- Activity (MDA-MB-361 [2]): Dose-dependent effect
- Activity (KOPN-8 [3]): 9.97%
- Activity (KOPN-8 [4]): 1.41%
- EC50 (HL-60): 2000 nM
- Activity (KOPN-8 [5]): 1.27%
- Activity (KOPN-8 [6]): 1.81%
- Cp [7]: 7.5633 µM
- Activity (KOPN-8 [8]): 0.63%
- EC50 [9]: 1100 nM
- Activity (KOPN-8 [10]): 1.97%
- Activity (KOPN-8 [11]): 20.3%
- fold change (FC) (KOPN-8 [12]): 1.5
- Cmax [13]: 15.1265 µM
- viability at 10 µM (KOPN-8 [14]): 79.3%
- Activity (KOPN-8 [15]): 7.06%
- EC50 [16]: 9500 nM
- EC50 (KOPN-8 [17]): 1000 nM
- EC50 (PC-3): 2200 nM
- EC50 (MDA-MB-361 [18]): 1700 nM
- EC50 [19]: 2900 nM
- viability at 10 µM (KOPN-8 [20]): 71%
- EC50 [21]: 2700 nM
- EC50 [22]: 960 nM
- Activity (KOPN-8 [23]): 0.94%
- viability at 10 µM (KOPN-8 [24]): 87.6%
- Activity (KOPN-8 [25]): 17.8%
- EC50 (THP-1): 8700 nM
- Activity (KOPN-8 [26]): 22.4%
- viability at 10 µM (KOPN-8 [27]): 74.9%
- EC50 (BT-474): 320 nM
- EC50 (T84): 2000 nM
- Tmax [28]: 16 h

Compound: CCCCCCCCCCCCCCCCCCS(=O)(=O)CCNC(=O)[C@H](Cc1ccc(-c2ccccc2)cc1)NC(=O)[C@@H]1C[C@H](Oc2ccccc2)CN1C(=O)[C@@H](NC(=O)[C@H](C)NC)C(C)(C)C (H-[NMeA][Tle][Pro(cis-4-OPh)][Bip]-X2)
- EC50 (Hep 3B2): 240 nM
- EC50 [9]: 1100 nM
- EC50 (HepG2): 2100 nM
- EC50 (LNCaP): 10500 nM
- EC50 (PANC-1): 4700 nM
- EC50 (FaDu): 640 nM
- EC50 (SK-MEL-28): 11300 nM
- EC50 (PC-3): 2300 nM
- EC50 (HCT-116): 1500 nM
- EC50 (MCF7): 48200 nM
- EC50 [29]: 4800 nM
- EC50 (SW480): 25700 nM
- EC50 [30]: 14200 nM
